Molecules are shown by their SMILES.

Test [1] concerns A2780. Description: Antiproliferative activity against human A2780 cells. It counts as cell-based.
The subject of test [2] is Plasmodium falciparum. Description: Antiplasmodial activity against chloroquine-resistant Plasmodium falciparum Dd2 after 72 hrs by SYBR green 1 dye based fluorometric method. The format is functional, organism-based. The following applies: Dd2, 72 h. A digest of the protocol: (§1)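 Sorbitol-synchronised ring-stage cultures (>95% rings), final 1% hematocrit and 0.5% parasitemia, added to prewarmed wells holding sample diluted in complete medium from DMSO stock. Incubated 72 h at 37 °C under 90% N, 5% O2, 5% CO2. SYBR Green I added, 1 h at 37 °C, fluorescence ex 490/em 530 nm. Triplicate IC50s averaged (±S.E.M.); chloroquine positive control.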

Test [3] relates to Plasmodium falciparum. Description: Antiplasmodial activity against chloroquine-sensitive Plasmodium falciparum HB3 after 72 hrs SYBR green 1 dye based by fluorometric method. It counts as functional, organism-based. As to conditions: HB3, 72 h. An outline of the steps: as §1
Test [4] relates to Plasmodium falciparum. Description: Resistance factor, ratio of IC50 for chloroquine-resistant Plasmodium falciparum Dd2 to IC50 for chloroquine-sensitive Plasmodium falciparum HB3. It counts as functional.

`C=C1C(=O)O[C@@H]2[C@@H](C)[C@@H]3C=CC(=O)[C@@]3(C)[C@@H](OC(=O)/C(C)=C\C)[C@H]1[C@H]2OC(=O)CC(C)(C)O` (relative stereo): the IC50 in test [1] turned out to be 570 nM.

With `C=C1C(=O)O[C@@H]2[C@@H](C)[C@@H]3C=CC(=O)[C@@]3(C)[C@@H](OC(=O)/C=C(\C)CC)[C@H]1[C@H]2OC(=O)CC(C)(O)CC` (relative stereo), the half-inhibitory concentration (IC50) in test [1] is 1900 nM.

With `CC(=O)O[C@H]1C(=O)[C@@]2(C)[C@H]([C@H](OC(=O)c3ccccc3)[C@]3(O)C[C@H](OC(=O)[C@H](O)[C@@H](NC(=O)c4ccccc4)c4ccccc4)C(C)=C1C3(C)C)[C@]1(OC(C)=O)CO[C@@H]1C[C@@H]2O` [PACLITAXEL], in test [1], the IC50 worked out at 17 nM.

`C=C1C(=O)O[C@H]2C[C@@H](C)[C@@H]3[C@@H](OC(=O)C(C)C)C[C@@H](OC(C)=O)[C@@]3(C)[C@@H](OC(C)=O)[C@H]12` [ATHROLIDE A]: the IC50 worked out at 32700 nM in test [2], 34300 nM in test [3] and 2100 nM in test [1]. The “Ratio IC50” value in test [4] came to 1.

Consider `C=C1C(=O)O[C@@H]2[C@@H](C)[C@@H]3C=CC(=O)[C@@]3(C)[C@@H](OC(=O)/C(C)=C\C)[C@H]1[C@H]2OC(=O)CC(C)(O)CC` (relative stereo), for which the IC50 in test [1] came to 380 nM.

In test [1], `C=C1C(=O)O[C@H]2C[C@@H](C)[C@@H]3[C@@H](OC(=O)C(C)C)C[C@@H](OC(C)=O)[C@@]3(C)[C@H](O)[C@H]12` [ATHROLIDE B] yielded an IC50 of 2500 nM. This IC50 is about 6.6-fold higher than that of the compound before.

As usually defined, the IC50 is the concentration that inhibits the measured activity by half. A lower IC50 goes with greater potency.

For the origin of these results see ChEMBL document CHEMBL1833904, “Antiplasmodial and antiproliferative pseudoguaianolides of Athroisma proteiforme from the Madagascar Dry Forest” (J Nat Prod, 2011).
